Bioassay records from PubChem.
Jurkat tox 60K: cytotoxic compounds reducing Jurkat cell viability; Jurkat E6.1 viability, ATP luminescence, 48 h; inhibition, % at 4 µM; actives 1.2% (n = 56,000); AID 463;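 active = inhibition above the mean inhibition of all tested compounds plus 3 SD, cut at about 28% in these data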
Fibroblast inh: blocks proliferation of human lung fibroblasts | actives 1.1% (n = 85,000) | viability, % at 10 µM | LL 47 human lung fibroblast viability, ATP luminescence; hits give low values | AID 719;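 active = viability at or below 50% in the single dose screen; inactive = viability above 50%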;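 also: compound exposure lasted 72 h before the ATP readout; 100% = median luminescence of untreated cell-only wells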
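Test system: LL 47 human lung fibroblasts / Incubation: 72 h compound exposure at 37 °C after overnight plating / Technique: luminescent ATP detection, CellTiter-Glo / Compound dosing: 0.1% DMSO in all compound wells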
H69AR inhibit: blocks growth of human H69AR lung tumor cells. viability, % at 10 µM. H69AR lung tumor viability, ATP luminescence, 72 h; hits give low values. AID 598. actives 6% (n = 85,000);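 active = viability at or below 40%; inactive = viability above 40%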;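 also: multidrug resistant small cell line overexpressing MRP-1 efflux transporter; 100% = mean luminescence of untreated control wells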
HUVEC inhibit: inhibitors of human endothelial cell proliferation. HUVEC proliferation, CellTiter-Glo luminescence, 72 h; hits give low values. viability, % at 10 µM (by protocol). actives 1.1% (n = 86,000). AID 648;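 active = viability at or below 30%; inactive = viability above 30%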;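 also: 100% = median luminescence of DMSO-only cell control wells on each plate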
tolC growth inh: E. coli tolC mutant growth inhibition | E. coli BW25113 tolC mutant growth, OD615 | growth inhibition, % at 10 µM (by protocol) | actives 2.2% (n = 65,000) | AID 573;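 active = growth inhibition at or above a cutoff equal to the mean over every tested compound plus 3 SD, cut at about 60% in these data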;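 also: growth measured after 20 h incubation at 37 °C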
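System: E. coli ΔtolC::kan strain BW25113; Buffer or medium: LB broth supplemented with 50 µg/mL kanamycin; Compound: 10 µM final, single dose; Incubation: bacterial growth with compound for 20 h at 37 °C; Signal: A615 absorbance measurement; Evaluation: growth inhibition in percent.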
Ecoli WT expand: E. coli BW25113 growth inhibition, expanded screen. OD600 absorbance. actives 0.15% (n = 98,000). AID 710. growth inhibition, % at 100 µM;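 active = growth inhibition above about 50% at one test dose, limit read from the data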;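 also: growth measured after 20 h incubation at 37 °C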
* = called active by the depositor; nt = no result shown. Sampled rows, rich in hits. Any-hit rate of the full collection: about 6.4%.

SMILES	Jurkat tox 60K	Fibroblast inh	H69AR inhibit	HUVEC inhibit	tolC growth inh	Ecoli WT expand
COc1ccc2nc(NC(=O)C3CCN(S(=O)(=O)c4cccs4)CC3)sc2c1	nt	79.5	45.0	69.4	nt	-11.0
COc1cc2ccccc2cc1C(=O)Nc1ccc(N2CCN(C)CC2)cc1	-1.1	72.2	7.1*	9.0*	-13.4	nt
O=C(OCN1C(=O)c2ccccc2C1=O)C1CCCCC1	-0.4	107.4	95.6	94.8	-5.6	-4.0
CCOC(=O)N1CCN(C(=O)C(CC)n2nc(C)c3sc4ccccc4c3c2=O)CC1 (centres undefined)	2.8	103.3	75.5	101.3	16.2	3.0
Cn1c(SCC(=O)n2c3c(c4ccccc42)CCCC3)nnc1-c1ccccc1	nt	99.0	94.6	96.5	nt	-18.0
COC(=O)c1ccc(NC(=O)c2ccc(C)cc2)o1	nt	nt	nt	nt	nt	-10.0
N#C/C(=C/c1ccc(N2CCOCC2)o1)c1ccc(Cl)cc1	nt	nt	nt	nt	nt	-3.0
COc1ccc(CNC(=O)CSc2nc(-c3ccccc3)cc(-c3cccs3)c2C#N)cc1	nt	98.8	78.3	57.0	nt	-6.0
Cc1ccc(C=Nc2ccccc2C(N)=O)cc1	nt	53.5	22.1*	55.1	nt	-1.0
CCn1c(CNC(=O)COc2ccc(C(C)C)cc2)nnc1SCC(=O)Nc1ccccc1C(C)C	nt	nt	nt	nt	nt	-1.0
CCCCN(CCCC)S(=O)(=O)c1ccc(NC(=O)Cc2cccs2)cc1	nt	90.5	63.9	77.2	nt	-4.0
Cc1ccc(-c2c(C)n([O-])c3c([n+]2=O)CCC3)o1	-10.8	105.2	86.7	107.0	-27.0	3.0
O=C(NC1CCCCC1NC(=O)c1ccco1)c1ccco1 (centres undefined)	9.6	109.5	99.1	92.5	-21.5	4.0
Cc1nn(Cc2ccc(F)cc2)c(C)c1NC(=O)c1nn(C)cc1Cl	nt	104.1	97.4	103.6	nt	nt
CCOC(=O)NC1(NC(C)C)Oc2ccccc2O1	nt	93.0	36.1*	69.0	nt	0.0
CCCn1c(=O)n(C)c(=O)c2c(SCc3cc(C(C)=O)ccc3OCC)nc(C3CC3)nc21	nt	nt	nt	nt	1.2	nt
Cc1cccc(NC(=O)CS(=O)(=O)c2cn(C)c3ccccc23)c1C	nt	87.0	71.2	97.7	8.7	-7.0
Cc1ccnc(NC(=O)C2CCN(S(=O)(=O)c3cccc4nonc34)CC2)c1	-0.9	110.9	98.6	109.9	-6.9	2.0
COc1cccc(-n2nnc3c(=O)n(Cc4ccc(F)cc4)cnc32)c1	nt	98.8	79.8	94.9	20.0	7.0
COc1ccc(-c2cc(-c3cccs3)c(C#N)c(SCC(=O)NCc3ccco3)n2)cc1	14.5	56.5	22.2*	51.9	5.1	4.0
COc1ccc(CN2CCN(c3ccccn3)CC2)c(OC)c1	1.5	102.3	95.8	89.3	-6.6	2.0
COc1ccc(NC(=O)NCc2ccncc2)cc1	nt	99.2	95.0	98.8	nt	8.0
CCOC(=O)c1ccccc1NS(=O)(=O)c1ccc(S(=O)(=O)N2CCCC2)cc1	7.4	96.1	61.6	109.5	17.2	-2.0
C=C(C)COc1ccc(-c2ncncc2Oc2ccc(OC)cc2)c(O)c1	4.5	98.4	48.2	89.0	65.8*	0.0
CC(C)(C)c1ccc(C(=O)N/C(N)=N/c2nc3ccccc3o2)cc1	nt	104.5	45.1	79.8	nt	-8.0
SMILES	Jurkat tox 60K	Fibroblast inh	H69AR inhibit	HUVEC inhibit	tolC growth inh	Ecoli WT expand
Cc1cc(Nc2nc3ccccc3nc2Cl)n(-c2ccccc2)n1	nt	78.4	35.9*	47.0	nt	5.0
O=C(c1ccccc1)N1CCN(C2CC(=O)N(CCc3ccccc3)C2=O)CC1 (centres undefined)	5.9	98.7	97.2	100.5	-11.4	10.0
COC(=O)c1ccccc1NC(=O)Cn1cnc2c1c(=O)n(C)c(=O)n2C	-0.2	98.9	111.4	91.5	0.3	nt
Cn1c(C(C#N)C(=O)c2sc3ccccc3c2Cl)nc2ccccc21 (centres undefined)	5.5	90.2	17.1*	78.3	49.0	-29.0
CCC1CCCCN1S(=O)(=O)c1ccc(S(=O)(=O)N2CCN(S(=O)(=O)CC)CC2)cc1 (centres undefined)	-0.7	95.6	63.0	98.4	-2.2	-9.0
CCCCn1c(SCc2nc3ccccc3s2)nc2cc(S(N)(=O)=O)ccc21	nt	93.4	15.6*	78.1	nt	-13.0
CCC(C)n1c(SCC(=O)Nc2cc(C)on2)nc2ccccc2c1=O (centres undefined)	nt	96.7	26.2*	79.8	nt	7.0
Cc1ccc(C(=O)Oc2ccc(Cl)c3cccnc23)cc1[N+](=O)[O-]	nt	nt	nt	nt	nt	22.0
CCOc1cc(CNCCO)cc(Br)c1OCc1ccc(Cl)cc1	nt	nt	nt	nt	nt	78.0*
O=C(Nc1ccc(Cl)c(Cl)c1)C1CC(=O)N(c2ccc(Br)cc2)C1 (centres undefined)	nt	102.5	9.0*	53.6	nt	nt
N#Cc1cc(N)ccc1Sc1ccc(Cl)cc1	nt	nt	nt	nt	nt	32.0
CCS(=O)(=O)N1CCN(c2ccc([N+](=O)[O-])c(NC(C)c3ccccc3)c2)CC1 (centres undefined)	nt	nt	nt	nt	nt	-13.0
COc1ccc(-c2cc(C(F)(F)F)n3nc(C(=O)NCc4ccco4)cc3n2)cc1	-2.5	87.1	83.8	90.4	6.0	-5.0
COc1ccc(NC(=O)CCc2nc(-c3ccc(C)cc3)no2)cc1Cl	-8.4	92.0	87.5	73.2	-21.2	-23.0
CCC(C)(C)NC(=O)C(c1ccc(C)o1)N(Cc1cccs1)C(=O)Cn1nnc2ccccc21 (centres undefined)	1.3	43.3*	48.7	79.3	16.1	-5.0
O=C1C2C3C=CC(C3)C2C(=O)N1CC1CCCO1 (centres undefined)	-5.7	102.8	96.9	91.9	-36.5	-1.0
Cn1c(=O)cc(OCCCC(=O)Nc2cccnc2)c2ccccc21	1.2	102.0	78.9	88.8	-10.2	2.0
O=c1c(C(c2ccccc2)c2c(O)sc3ccccc3c2=O)c(O)sc2ccccc12	nt	88.6	36.4*	66.7	nt	-11.0
CCN(CC)c1ccc(C(=O)n2cnc3ccccc32)cc1	31.4	87.6	21.4*	75.2	77.9*	-6.0
N#C/C(=C\c1ccc(N2CCOCC2)o1)c1nc2ccccc2[nH]1	nt	82.7	19.6*	57.2	nt	-12.0
Oc1[nH]c2ccccc2c1N=Nc1nc2ccccc2s1	nt	nt	nt	nt	nt	-5.0
O=C(NCc1ccccc1)c1c[nH]c2ccc(S(=O)(=O)Nc3ccc4c(c3)OCCO4)cc2c1=O	7.4	95.3	95.3	75.0	61.2*	-14.0
COc1ccc(OC)c(NC(=O)CN(c2ccc(C)cc2)S(=O)(=O)c2c(C)noc2C)c1	1.0	93.8	74.3	91.2	33.6	-13.0
CSc1nc(C2CC2)cc(-c2cccs2)c1C#N	-1.6	31.6*	8.6*	29.9*	-5.2	-12.0
CCOC(=O)C1=C(N)Oc2c(c(=O)[nH]c3ccccc23)C1c1ccccc1 (centres undefined)	nt	97.5	13.2*	59.4	nt	-2.0
O=C(NCc1cccs1)c1noc2c1CCCC2	68.0*	91.7	47.7	95.9	-7.3	10.0
CCOCC(=O)Nc1nnc(Cc2ccc(OC)c(OC)c2)s1	-3.6	104.6	74.0	102.6	-9.3	-8.0
O=C(NCCc1c[nH]c2ccccc12)Nc1cccc2ccccc12	nt	108.6	71.6	88.8	nt	-1.0
O=C(CSc1nnnn1-c1ccccc1)N1CCCc2ccccc21	nt	90.2	94.6	87.3	nt	-16.0
CCCCCC/C(=N/O)c1ccccn1	-4.0	61.4	24.7*	28.4*	100.0*	37.0
